Hits are enriched below; roughly 1.8% of the tested compounds scored in any of these assays.
CHRM4 antagonist: human M4 muscarinic receptor antagonists, primary screen, CHO cells, Fluo-8 calcium fluorescence; Muscarinic acetylcholine receptor M4 (Homo sapiens), P08173; CHO-hM4 cells, ACh EC80; inhibition, % at 3 µM; 360,000 compounds, 0.73% hits; AID 624125, 2012;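 active = inhibition above its plate's cutoff, the mean inhibition of sample wells plus 3 SD, cut at about 27% in these data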
CHRM4 agonist: human M4 muscarinic receptor agonists, primary screen, CHO-K1 cells, Fluo-8 calcium fluorescence; Muscarinic acetylcholine receptor M4 (Homo sapiens), P08173; CHO-K1 hM4/Gqi5; vehicle 0%, full acetylcholine response 100%; activation, % at 3 µM; 360,000 compounds, 0.14% hits;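 active = activation above the run mean over all test wells plus 3 SD, cut at about 32% in these data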;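 also: peak over basal fluorescence ratio per well then scaled between controls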
CHRM5 antagonist: human M5 muscarinic receptor antagonists, primary screen, CHO cells, Fluo-8 calcium fluorescence. inhibition, % at 3 µM. 360,000 compounds, 0.59% hits. Muscarinic acetylcholine receptor M5 (Homo sapiens), P08912. CHO-hM5 cells, ACh EC80;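 active = inhibition above a per-plate cutoff, the mean of that plate's test compounds plus 3 SD, cut at about 27% in these data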
Target sequence (P08912 whole entry, looked up): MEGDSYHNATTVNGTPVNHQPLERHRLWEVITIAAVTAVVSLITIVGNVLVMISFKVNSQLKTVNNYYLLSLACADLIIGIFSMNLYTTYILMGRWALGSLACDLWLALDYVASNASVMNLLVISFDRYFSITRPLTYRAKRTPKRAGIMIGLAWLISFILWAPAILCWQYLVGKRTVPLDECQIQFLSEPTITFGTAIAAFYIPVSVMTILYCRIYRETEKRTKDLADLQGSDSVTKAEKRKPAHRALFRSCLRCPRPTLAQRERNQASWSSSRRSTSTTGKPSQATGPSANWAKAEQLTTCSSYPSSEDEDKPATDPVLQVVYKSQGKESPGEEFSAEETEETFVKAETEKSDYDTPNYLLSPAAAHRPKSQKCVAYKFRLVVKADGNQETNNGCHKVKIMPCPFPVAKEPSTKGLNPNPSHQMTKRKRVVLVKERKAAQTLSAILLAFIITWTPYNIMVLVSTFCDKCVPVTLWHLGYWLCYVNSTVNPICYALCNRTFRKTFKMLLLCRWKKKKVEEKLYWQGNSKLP
CHRM5 PAM: human M5 muscarinic receptor positive allosteric modulators, primary screen, CHO-K1 cells, Fluo-8 calcium fluorescence. Muscarinic acetylcholine receptor M5 (Homo sapiens), P08912. CHO-K1 hM5, ACh EC20 PAM; 0% = ACh EC20, 100% = ACh EC100. activation, % at 3 µM. 360,000 compounds, 0.3% hits. AID 624038, 2012;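 active = activation above the run cutoff, the mean activation of all test compounds plus 3 SD, cut at about 18% in these data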
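Assay system – human M5 receptor in CHO-K1 cells · Read-out – % activation, ACh-normalized · Technique – Fluo-8 calcium fluorescence · Dosing – single-point, 3 µM nominal · Incubation – Fluo-8 loading 80 min at 37 °C plus 30 min room temperature · Repeats – singlicate, one well per test compound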
M4 PAM: human M4 muscarinic receptor positive allosteric modulators, primary screen, CHO-K1 cells, Fluo-8 calcium fluorescence; Muscarinic acetylcholine receptor M4 (Homo sapiens), P08173; CHO-K1 hM4/Gqi5, ACh EC20; 0% = ACh EC20, 100% = maximal ACh; activation, % at 3 µM; 360,000 compounds, 0.4% hits; AID 624126, 2012;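 active = activation above its plate's cutoff, the mean activation of sample wells plus 3 SD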
CHRM5 agonist: human M5 muscarinic receptor agonists, primary screen, CHO-K1 cells, Fluo-8 calcium fluorescence; Muscarinic acetylcholine receptor M5 (Homo sapiens), P08912; AID 624037, 2012; 360,000 compounds, 0.19% hits; activation, % at 3 µM; CHO-K1 hM5 cells; 0% DMSO wells, 100% maximal acetylcholine response;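 active = activation above the run's mean over test compounds plus 3 SD, cut at about 23% in these data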;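 also: signal is peak over basal fluorescence ratio across the kinetic read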
Large screens that a line does not name were inactive.

Cc1ccc(-c2nc3c(Cl)cc(C(F)(F)F)cn3c2Cc2ccccc2C(F)(F)F)cc1	none
CN(C(=O)COn1nnc2ccc(Cl)cc21)C1CCS(=O)(=O)C1 (stereo not drawn)	none
O=C(Nc1ccccc1)Nc1ccc(Br)cc1F	CHRM4 antagonist 54.1, CHRM5 antagonist 28.0
CN1C(=O)/C(=C/c2ccc(C(F)(F)F)cc2)Sc2ccc(C(=O)N3CCN(c4ccccn4)CC3)cc21	CHRM5 antagonist 37
CCCOc1ccc(CSc2nc3ccccc3[nH]2)cc1	CHRM5 antagonist 42
CCOc1ccc(Br)cc1/C(C)=N\NC1=NCCN1	CHRM5 antagonist 32
O=C(NCc1ccccc1)C1CCCN(c2ncnc3c2nc2n3CCCCC2)C1 (stereo not drawn)	none
Cc1cc(SCC(=O)N2CCCC2=O)nc2c(C)cccc12	none
Cc1cccc(C)c1-n1nnnc1C(c1ccccc1)N1CCN(C/C=C/c2ccccc2)CC1 (stereo not drawn)	CHRM5 antagonist 31
CCCc1nnc(NC(=O)CCC(=O)N2CCC(Cc3ccccc3)CC2)s1	none
O=C(Nc1ccc2c(c1)OCO2)c1ccc2sc([C@@H]3O[C@H](CO)[C@@H](O)[C@H]3O)nc2c1	none
Cc1ccc([C@@H]2[C@@H]3C(=O)N(C)C(=O)[C@@H]3[C@]3(C)C(=O)N(Cc4ccccc4)CC(=O)N23)o1	CHRM5 PAM 22
CC(=O)N(C1CC(C)C(C#N)(C#N)C1(C#N)C#N)N(C)C (stereo not drawn)	none
CN(C)C(=O)CSc1nnc2sc3ccccc3n12	none
CC(=NNC(=S)N1CCN(c2ccccn2)CC1)c1ccccn1	none
CCOC(=O)C1(CCOc2ccccc2)CCN(Cc2ccc(OCCO)cc2)CC1	none
CCc1nc2ccc(C(=O)N(C)CCCN(C)C)cn2c1N(C)C(=O)C1CCCCC1	none
O=C(CCC1CCN(Cc2ccccc2O)CC1)NC1CC1	CHRM5 PAM 21
O=C(O)c1cc(Cl)c(Cl)cc1C(=O)N(Cc1ccccc1)Cc1ccccc1	none
COc1ccc(N2C(=O)CSC2c2ccc(F)c(F)c2)cc1 (stereo not drawn)	none
Cc1ccccc1-c1nc(CS(=O)(=O)CC(=O)N2CCN(C)CC2)c(C)o1	none
OC(c1ccccc1)(c1nc(-c2cccc(F)c2)cs1)C(F)(F)F (stereo not drawn)	none
CCc1ccc(C(=O)CCC(=O)Nc2cccc(S(=O)(=O)N3CCCCC3)c2)cc1	none
C[C@@]12C(=O)Nc3cc(F)c(F)cc3C(=O)N1[C@H]1c3ccccc3OC[C@@H]1[C@@H]2c1ccccc1	CHRM4 antagonist 71.3
CC1(C(=O)NC2CCN(Cc3ccccc3)CC2)CCN1Cc1cc2ccccc2o1 (stereo not drawn)	none
COc1cc(C(=O)Oc2cccc(Nc3ncnc4ccccc34)c2)cc(OC)c1OC	CHRM4 antagonist 31, CHRM5 antagonist 29
O=C(c1ccc([N+](=O)[O-])cc1)N(Cc1ccc(Cl)cc1Cl)N1C(=O)CCCC1=O	CHRM4 antagonist 67
CC(O)[C@@H](NC(=O)C1CCC(CNC(=O)[C@H](Cc2ccccc2)NC(=O)OC(C)(C)C)CC1)C(=O)O (stereo partly drawn)	M4 PAM 16
Cn1nc(C(=O)Nc2cccnc2)c2ccccc2c1=O	none
CCOC(=O)N1CCN(C(=O)CSCC(=O)Nc2nc(-c3ccc(-c4ccccc4)cc3)cs2)CC1	CHRM5 antagonist 44.2
NNC(=O)c1oc2nc(-c3cccs3)cc(-c3ccco3)c2c1N	M4 PAM 26.1
CCOc1ccc(/C=C/[N+](=O)[O-])c2ccccc12	CHRM4 antagonist 39.7, CHRM5 antagonist 86.1, CHRM5 agonist 54.1
O=C(C[C@H]1CC[C@@H](NC(=O)Cc2cccnc2)[C@@H](CO)O1)NCc1ccc2c(c1)OCO2	none
CCOc1ccccc1NC(=O)c1nnn(CC(=O)Nc2cc(C)cc(C)c2)c1N	none
CC1(C)Cc2ccccc2C(c2cc3ccccc3oc2=O)=N1	none
CCC(C)(C)NC(=O)C1CCN(S(=O)(=O)c2cccs2)CC1	CHRM5 antagonist 33
Cc1ccc(OCc2ccc(C(=O)NNC(=S)NCC3CCCO3)o2)c([N+](=O)[O-])c1 (stereo not drawn)	CHRM5 PAM 18.5
Cc1cccc(CSC(=N)N)c1	none
Cc1ccccc1NS(=O)(=O)c1ccc2c(c1)NC(=O)CO2	none
CCOc1cccc(/C=C(/C#N)c2nc3ccccc3[nH]2)c1OCC(=O)O	none
COc1ccc(NC(=O)C2=CN3CCS(=O)(=O)N=C3C=C2)c(OC)c1	none
CC[C@H](C)[C@H]1CNC(=S)N1CC1CCN(CC2CCC(C)CC2)CC1 (stereo partly drawn)	none
Cc1cc(C)cc(-n2c(=O)c3sccc3n(CC(=O)NCc3ccco3)c2=O)c1	CHRM5 PAM 22
CC(=NNC(=O)c1ccncc1)c1ccc(O)cc1O	CHRM5 PAM 22
C=C[C@@H]1c2cc(C)ccc2N(S(=O)(=O)c2ccc(C)cc2)[C@H](c2ccccc2)C1(C#N)C#N	CHRM5 PAM 19
COc1ccc(-c2nnc(SCC(=O)NCC3CCCO3)o2)cc1 (stereo not drawn)	none
CC(=O)c1cccc(NC(=O)C(C)OC(=O)c2cccc(S(=O)(=O)N3CCN(C)CC3)c2)c1 (stereo not drawn)	CHRM5 agonist 44
O=C(c1ccc(S(=O)(=O)N2CCCC2)cc1)N(c1ccc(F)cc1)C1C=CS(=O)(=O)C1 (stereo not drawn)	none
O=C(NCc1nnc(SC/C=C/c2ccccc2)o1)c1ccco1	none
CCCNC(=O)c1cc(C2CCCCN2C(=O)OCC(C)C)on1 (stereo not drawn)	none
CCn1c(C)cc(/C=C2\NC(=O)N(Cc3ccc(Cl)cc3)C2=O)c1C	CHRM4 antagonist 31
CCCCCc1ccc(OCCOCCn2c[n+](C)c3ccccc32)c(CCCCC)c1	CHRM4 antagonist 58
COc1cc(NC(=O)CN2CCN(S(=O)(=O)/C=C/c3ccccc3)CC2)cc(OC)c1OC	none
O=C(C=Cc1ccccc1)CC(c1ccccc1)N1CCOCC1 (stereo not drawn)	none
COc1ccc(-n2c(C)c(C(C)=O)c(C(C)=O)c2C)cc1OC	M4 PAM 17
Cc1ccccc1C(=O)NNC(=O)CCC(=O)Nc1cccc(Cl)c1C	CHRM5 PAM 19.3
CCCCCc1ccc(OCCC[n+]2ccccc2)c(CCCCC)c1	CHRM4 antagonist 32, CHRM5 antagonist 32

Assay outcomes: PubChem BioAssay, The Scripps Research Institute Molecular Screening Center
